The subject of one assay is Xenopus laevis. The assay can be described thus: Anesthetic potency in Xenopus laevis. Format: functional, organism-based.
For assay [1], the target named is T1, GABA-A receptor; alpha-1/beta-2/gamma-2 (Homo sapiens) (UniProt P14867+P47870+P18507). The assay can be described thus: Agonist activity at human GABA-A alpha-1-beta-2-gamma-2 receptor expressed in Xenopus laevis assessed as increase in channel current at 5 uM by electrophysiology relative to control. In kind it is functional.
Assay [2] concerns the target T1, GABA-A receptor; alpha-1/beta-2/gamma-2 (Homo sapiens). In words: Agonist activity at human GABA-A alpha-1-beta-2-gamma-2 receptor expressed in Xenopus laevis assessed as increase in channel current at 10 uM by electrophysiology relative to control. Format: functional.
Assay [3] shares this target. In words: Agonist activity at human GABAA alpha-1-beta-2-gamma-2 mutant receptor expressed in Xenopus laevis assessed as increase in channel current at 5 uM by electrophysiology relative to control. Format: functional. An outline of the steps: (§1)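 Oocytes expressing human α1β2(M286W)γ2L GABA-A receptor. Two-electrode voltage clamp at −50 mV, room temperature, ND96 pH 7.5. […] Applications lasted 15–20 s with ~3 min washes.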

For assay [4] the target is unchanged. In words: Agonist activity at human GABAA alpha-1-beta-2-gamma-2 mutant receptor expressed in Xenopus laevis assessed as increase in channel current at 10 uM by electrophysiology relative to control. In kind it is functional. Summed up:
as §1

The target of assay [5] is T2, 5-hydroxytryptamine receptor 3A (Homo sapiens) (UniProt P46098).
T2 sequence (whole entry): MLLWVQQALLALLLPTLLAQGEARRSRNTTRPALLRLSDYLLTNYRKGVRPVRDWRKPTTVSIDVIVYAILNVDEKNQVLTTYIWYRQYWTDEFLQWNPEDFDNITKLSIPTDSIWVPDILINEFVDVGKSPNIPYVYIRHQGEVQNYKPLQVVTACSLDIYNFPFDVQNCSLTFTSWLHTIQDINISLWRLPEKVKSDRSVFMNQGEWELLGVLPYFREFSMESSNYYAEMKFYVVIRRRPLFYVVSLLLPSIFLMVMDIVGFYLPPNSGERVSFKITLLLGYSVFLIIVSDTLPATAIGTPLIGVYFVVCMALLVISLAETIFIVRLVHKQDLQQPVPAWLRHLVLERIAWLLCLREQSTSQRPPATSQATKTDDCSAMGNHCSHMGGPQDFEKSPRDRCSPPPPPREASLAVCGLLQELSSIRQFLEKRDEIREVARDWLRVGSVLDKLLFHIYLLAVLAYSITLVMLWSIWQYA
The assay can be described thus: Inhibition of 5HT3A receptor expressed in Xenopus oocyte at 9 uM. Summed up:
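Oocytes injected with ~50 ng human 5-HT3A cRNA. Two-electrode voltage clamp at −50 mV, room temperature, ND96. Compound was pre-applied for 30 s, then co-applied with 100 μM 5-HT for 30 s. Peak current was expressed as a percentage of the mean of the flanking 100 μM 5-HT control currents. Fixed compound concentration of 9 μM.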

A short description of assay [6]: Inhibition of Torpedo nAChR expressed in Xenopus oocyte assessed as inhibition of ACh-induced channel current.
Assay [7] has as its target T1, GABA-A receptor; alpha-1/beta-2/gamma-2 (Homo sapiens). In words: Allosteric modulation of human GABAA alpha-1-beta-2-gamma-2 receptor expressed in Xenopus laevis assessed as enhancement of [3H]flunitrazepam binding up to 10 uM.
Assay [8] has as its target T2, 5-hydroxytryptamine receptor 3A (Homo sapiens). The assay can be described thus: Displacement of [3H]GR65630 from 5HT3A receptor expressed in Xenopus oocyte.
Another assay is filed under the species Homo sapiens. In words: Agonist activity at human GABA-A alpha-1-beta-2-gamma-2 receptor expressed in Xenopus laevis assessed as increase in channel current at saturated concentration by electrophysiology relative to control. In kind it is functional.
The target in assay [9] is T1, GABA-A receptor; alpha-1/beta-2/gamma-2 (Homo sapiens). In words: Allosteric modulation of human GABAA alpha-1-beta-2-gamma-2 receptor expressed in Xenopus laevis assessed as enhancement of [3H]mucimol binding up to 10 uM.
The target in assay [10] is T2, 5-hydroxytryptamine receptor 3A (Homo sapiens). In words: Inhibition of 5HT3A receptor expressed in Xenopus oocyte at 20 uM.
In a further assay the test system is Torpedo. In words: Binding affinity to Torpedo nAChR assessed as photoincorporation in to membrane. As to conditions: tested as the 3H-labelled form. In kind it is cell membranes. An outline of the steps: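 Torpedo californica nAChR-rich membranes at 2 mg/mL in Torpedo saline pH 7.0 with 1 mM oxidized glutathione. Incubated 40 min at room temperature with 0.3 μM tritiated probe, ± carbamylcholine, proadifen, tetracaine or PCP, then irradiated at 365 nm for 30 min on ice. Subunits separated by SDS-PAGE. Incorporation measured by fluorography and by scintillation counting of excised bands (two parallel labelings).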

Active and inactive are the calls of the source. The rule behind the calls is not given here.

What is called EC50 is the midpoint of the concentration-response curve. A lower EC50 goes with an effect from little substance. In general, inhibition refers to the percentage by which the read-out fell short of the control. The low end stands for little suppression, the high end for strong suppression. What is called IC50 is the concentration needed to halve the response being measured. In the assay on Xenopus laevis, `CCOC(=O)c1cncn1[C@@H](C)c1ccc(C2(C(F)(F)F)N=N2)cc1` had a 50% effective concentration (EC50) of 4.9 µM. Further, the fold change (FC) in assay [1] came to 2.2; in assay [2], 3; in assay [3], 1.8; in assay [4] it was 2.2. The Imax in assay [2] came out at 0.9%. Also, the inhibition in assay [5] stood at 29%. In addition, the IC50 in assay [6] is 4.7 µM.

For `CCOC(=O)c1cncn1[C@H](C)c1ccccc1`, the outcome in assay [7] was Active. For the same molecule, in assay [8], the outcome was inactive.

In the case of `CCOC(=O)c1cncn1C(C)c1ccc(C2(C(F)(F)F)N=N2)cc1` (stereo unspecified), the Activity in the assay listed under Homo sapiens came out at 1.3%. The result in assay [7], in [9] and in [8] was inactive. In [10], this molecule returned an inhibition of 1.7%. In addition, the half-maximal inhibitory concentration (IC50) in [6] came to 4.1 µM. For the same molecule, in the assay with Torpedo, the result was Active.

Turning to `CCOC(=O)c1cncn1[C@H](C)c1ccc(C2(C(F)(F)F)N=N2)cc1`, in the assay on Xenopus laevis, it took 17.1 µM to reach a half-maximal effect (EC50). Besides, in [2], the Imax is 0.73%. The molecule also returned an inhibition in assay [5] of 34%. For the same molecule, the 50% inhibitory concentration (IC50) in assay [6] came to 11.3 µM.
